In ChEMBL document CHEMBL1133745, “Indeno[1,2-b]pyrazin-2,3-diones: a new class of antagonists at the glycine site of the NMDA receptor with potent in vivo activity” (J Med Chem, 2000):
Each block holds one compound with its values, some of them ahead of it.

Key:
Mus musculus [1] = assay: Compound was tested in vivo (intra peritoneally) in the mouse maximal electroshock convulsion test; assay type: functional
In short: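 CD1 mice (Charles River); tonic convulsions induced by maximal electroshock. Most compounds tested in a single run; test variability estimated at about 12%.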

Glutamate NMDA receptor = assay: Displacement of [3H]dichlorokynurenate ([3H]-DCKA) from N-methyl-D-aspartate glutamate receptor 1 in rat cortical membranes; assay type: cell membranes, Membrane
[2] = molecular target: Glutamate receptor ionotropic, AMPA (Rattus norvegicus, UniProt P19490+P19491+P19492+P19493); assay: Displacement of [3H]-AMPA from Ionotropic glutamate receptor AMPA of rat cortical membranes; assay type: cell membranes, Membrane
Mus musculus [3] = assay: Compound was tested in vivo (intra peritoneally) with probenecid in the mouse maximal electroshock convulsion test; assay type: functional
In short: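 Maximal electroshock in CD1 mice, scoring tonic convulsions. Animals were pretreated with probenecid 200 mg/kg ip, and the compound was given ip 30 min before shock. ED50 in mg/kg ip.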

Mus musculus [4] = assay: Compound was tested in vivo (intravenously) activity in the mouse maximal electroshock convulsion test; assay type: functional; conditions: iv
Mus musculus [5] = assay: Compound was tested in vivo (intraperitoneally) with probenecid in the mouse maximal electroshock convulsion test

IC50 (Glutamate NMDA receptor): 140 nM
IC50 [2]: 1800 nM
SMILES: CC1(CC(=O)O)c2cc(Cl)c(Cl)cc2-c2nc(O)c(O)nc21 (stereo not drawn)
ED50 (Mus musculus [1]; Mus musculus, read-out: ED50): > 80 mg/kg

IC50 (Glutamate NMDA receptor): 21 nM
IC50 [2]: 7000 nM
SMILES: CCCC1(CC(=O)O)c2ccc(Cl)cc2-c2nc(O)c(O)nc21 (stereo not drawn)
ED50 (Mus musculus [1]; Mus musculus, read-out: ED50): 1.8 mg/kg

IC50 (Glutamate NMDA receptor): 21 nM
IC50 [2]: 4600 nM
SMILES: CC1(CC(=O)O)c2ccccc2-c2nc(O)c(O)nc21 (stereo not drawn)
ED50 (Mus musculus [1]; Mus musculus, read-out: ED50): 65 mg/kg
ED50 (Mus musculus [3]): 2.7 mg/kg

IC50 (Glutamate NMDA receptor): 15 nM
IC50 [2]: 1280 nM
SMILES: CC1(CC(=O)O)c2ccc(F)cc2-c2nc(O)c(O)nc21 (stereo not drawn)
ED50 (Mus musculus [1]; Mus musculus, read-out: ED50): > 80 mg/kg

IC50 (Glutamate NMDA receptor): 12 nM
IC50 [2]: 4500 nM
SMILES: Cc1ccc2c(c1)-c1nc(O)c(O)nc1C2(C)CC(=O)O (stereo not drawn)
ED50 (Mus musculus [1]; Mus musculus, read-out: ED50): 23 mg/kg

IC50 (Glutamate NMDA receptor): 44 nM
IC50 [2]: 1000 nM
SMILES: CC1(CC(=O)O)c2ccc(Cl)cc2-c2nc(O)c(O)nc21 (single isomer, unassigned; (+))
ED50 (Mus musculus [1]): >80 mg/kg

IC50 (Glutamate NMDA receptor): 5 nM
IC50 [2]: 10000 nM
SMILES: CC1(CC(=O)O)c2ccc(Cl)cc2-c2nc(O)c(O)nc21 (single isomer, unassigned; (-))
ED50 (Mus musculus [4]): 2 mg/kg
ED50 (Mus musculus [1]): 4.5 mg/kg

IC50 (Glutamate NMDA receptor): 28 nM
IC50 [2]: 2100 nM
SMILES: CC1(CC(=O)O)c2ccc(Cl)cc2-c2nc(O)c(O)nc21 (stereo in doubt; 10i)
ED50 (Mus musculus [1]): 6.8 mg/kg
ED50 (Mus musculus [5]): 1.8 mg/kg

The next lines start with the compound.

SMILES: CC1(CC(=O)O)c2ccc(Cl)c(Cl)c2-c2nc(O)c(O)nc21 (stereo not drawn)
ED50 (Mus musculus [1]; Mus musculus, read-out: ED50): > 80 mg/kg
IC50 (Glutamate NMDA receptor): 2550 nM
IC50 [2]: > 10000 nM

SMILES: CC1(CC(=O)O)c2ccc(OC(F)(F)F)cc2-c2nc(O)c(O)nc21 (stereo not drawn)
IC50 (Glutamate NMDA receptor): 4300 nM
IC50 [2]: > 10000 nM

SMILES: CC1(CC(=O)O)c2nc(O)c(O)nc2-c2cccc(Cl)c21 (stereo not drawn)
ED50 (Mus musculus [1]; Mus musculus, read-out: ED50): 80 mg/kg
IC50 (Glutamate NMDA receptor): 79 nM
IC50 [2]: 423 nM

SMILES: CC1(CC(=O)O)c2nc(O)c(O)nc2-c2cc(Cl)cc(Cl)c21 (stereo not drawn)
ED50 (Mus musculus [1]; Mus musculus, read-out: ED50): > 80 mg/kg
IC50 (Glutamate NMDA receptor): 24 nM
IC50 [2]: 187 nM

SMILES: O=C(O)C1Nc2cc(Cl)cc(Cl)c2S(=O)(=O)N1Cc1cccc(Br)c1 (stereo not drawn)
IC50 (Glutamate NMDA receptor): 8.3 nM
IC50 [2]: > 10000 nM

SMILES: O=c1[nH]c2cc(Cl)c(Cl)c([N+](=O)[O-])c2[nH]c1=O [LICOSTINEL]
ED50 (Mus musculus [1]; Mus musculus, read-out: ED50): 22.5 mg/kg
IC50 (Glutamate NMDA receptor): 4 nM
IC50 [2]: 766 nM
